# According to ChEMBL document CHEMBL1138841, “An orally bioavailable, functionally selective inverse agonist at the benzodiazepine site of GABAA alpha5 receptors with cognition enhancing properties” (J Med Chem, 2004):
# What was measured:
# [1] = biological target: GABA-A receptor; alpha-3/beta-3/gamma-2 (Homo sapiens) (UniProt P18507+P28472+P34903); test: In vitro percent efficacy against human gamma-aminobutyric-acid A receptor alpha-3-beta-3-gamma-2 expressed in L(tk-) cells; assay type: cell-based
# Procedure, shortened: (§1)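 Whole-cell patch clamp on mouse fibroblast L(tk-) cells stably expressing human αxβ3γ2 receptors. Efficacy is the maximum % modulation of current evoked by a submaximal (EC20) GABA concentration. Mean ± SEM from at least five individually fitted concentration–response curves per subtype.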
# [2] = biological target: GABA-A receptor; alpha-1/beta-3/gamma-2 (Homo sapiens) (UniProt P14867+P18507+P28472); test: In vitro percent efficacy against human gamma-aminobutyric-acid A receptor alpha-1-beta-3-gamma-2 expressed in L(tk-) cells; assay type: cell-based; procedure, shortened: as §1
# [3] = biological target: GABA-A receptor; alpha-2/beta-3/gamma-2 (Homo sapiens) (UniProt P18507+P28472+P47869); test: In vitro percent efficacy against human gamma-aminobutyric-acid A receptor alpha-2-beta-3-gamma-2 expressed in L(tk-) cells; assay type: cell-based; procedure, shortened: as §1
# [4] = biological target: GABA-A receptor; alpha-5/beta-3/gamma-2 (Homo sapiens) (UniProt P18507+P28472+P31644); test: In vitro percent efficacy against human gamma-aminobutyric-acid A receptor alpha-5-beta-3-gamma-2 expressed in L(tk-) cells; assay type: cell-based; procedure, shortened: as §1
# [5] = biological target: T1, GABA-A receptor; alpha-5/beta-3/gamma-2 (Homo sapiens, UniProt P18507+P28472+P31644); test: Displacement of [3H]-Ro- 15-1788 from human gamma-aminobutyric-acid GABA-A receptor alpha-5-beta-3-gamma-2 expressed in L(tk-) cells; assay type: cell-based
# T1 sequence (P18507 whole entry): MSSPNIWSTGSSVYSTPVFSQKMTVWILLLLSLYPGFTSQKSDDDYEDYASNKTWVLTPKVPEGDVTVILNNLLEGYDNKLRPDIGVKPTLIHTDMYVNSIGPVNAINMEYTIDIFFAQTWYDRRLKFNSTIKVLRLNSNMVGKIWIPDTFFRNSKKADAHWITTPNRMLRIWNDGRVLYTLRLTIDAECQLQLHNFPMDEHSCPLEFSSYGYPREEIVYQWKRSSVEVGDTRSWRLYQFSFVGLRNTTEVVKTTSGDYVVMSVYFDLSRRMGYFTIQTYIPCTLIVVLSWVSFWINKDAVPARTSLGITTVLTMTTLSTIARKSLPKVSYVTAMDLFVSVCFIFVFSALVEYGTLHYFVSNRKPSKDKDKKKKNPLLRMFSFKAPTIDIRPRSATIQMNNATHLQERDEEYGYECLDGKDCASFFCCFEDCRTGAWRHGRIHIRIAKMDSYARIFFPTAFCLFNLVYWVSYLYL
# T1 sequence (P28472 whole entry): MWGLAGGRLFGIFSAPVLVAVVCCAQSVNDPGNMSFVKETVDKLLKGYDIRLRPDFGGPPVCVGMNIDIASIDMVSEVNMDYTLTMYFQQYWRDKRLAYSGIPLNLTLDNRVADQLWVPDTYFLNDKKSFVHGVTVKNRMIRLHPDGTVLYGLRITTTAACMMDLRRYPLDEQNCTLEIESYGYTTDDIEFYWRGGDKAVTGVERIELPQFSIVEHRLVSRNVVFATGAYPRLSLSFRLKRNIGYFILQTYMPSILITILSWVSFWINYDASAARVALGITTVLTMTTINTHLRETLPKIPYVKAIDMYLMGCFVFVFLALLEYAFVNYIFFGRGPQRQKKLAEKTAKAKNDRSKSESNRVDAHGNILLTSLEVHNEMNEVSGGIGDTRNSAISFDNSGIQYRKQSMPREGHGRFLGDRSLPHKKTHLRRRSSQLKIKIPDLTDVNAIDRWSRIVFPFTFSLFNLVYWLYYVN
# T1 sequence (P31644 whole entry): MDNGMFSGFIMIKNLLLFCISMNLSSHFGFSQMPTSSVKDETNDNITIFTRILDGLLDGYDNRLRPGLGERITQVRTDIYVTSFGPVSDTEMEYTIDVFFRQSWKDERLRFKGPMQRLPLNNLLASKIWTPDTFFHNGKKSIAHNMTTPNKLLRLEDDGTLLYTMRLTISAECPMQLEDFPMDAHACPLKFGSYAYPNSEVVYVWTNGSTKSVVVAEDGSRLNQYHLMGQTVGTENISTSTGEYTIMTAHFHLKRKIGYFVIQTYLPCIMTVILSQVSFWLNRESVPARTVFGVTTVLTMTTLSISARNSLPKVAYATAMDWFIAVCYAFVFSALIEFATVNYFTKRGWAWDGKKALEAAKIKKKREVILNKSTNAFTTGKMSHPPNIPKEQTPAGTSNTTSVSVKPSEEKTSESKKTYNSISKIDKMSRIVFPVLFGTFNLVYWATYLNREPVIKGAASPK
# [6] = biological target: GABA A receptor alpha-4/beta-3/gamma-2 (Homo sapiens, UniProt P18507+P28472+P48169); test: Binding affinity towards gamma-aminobutyric-acid GABA-A receptor alpha-4-beta-3-gamma-2; assay type: protein-complex assay
# [7] = biological target: T2, GABA-A receptor; alpha-1/beta-3/gamma-2 (Homo sapiens, UniProt P14867+P18507+P28472); test: Displacement of [3H]-Ro- 15-1788 from human gamma-aminobutyric-acid GABA-A receptor alpha-1-beta-3-gamma-2 expressed in L(tk-) cells; assay type: cell-based
# T2 sequence (P14867 whole entry): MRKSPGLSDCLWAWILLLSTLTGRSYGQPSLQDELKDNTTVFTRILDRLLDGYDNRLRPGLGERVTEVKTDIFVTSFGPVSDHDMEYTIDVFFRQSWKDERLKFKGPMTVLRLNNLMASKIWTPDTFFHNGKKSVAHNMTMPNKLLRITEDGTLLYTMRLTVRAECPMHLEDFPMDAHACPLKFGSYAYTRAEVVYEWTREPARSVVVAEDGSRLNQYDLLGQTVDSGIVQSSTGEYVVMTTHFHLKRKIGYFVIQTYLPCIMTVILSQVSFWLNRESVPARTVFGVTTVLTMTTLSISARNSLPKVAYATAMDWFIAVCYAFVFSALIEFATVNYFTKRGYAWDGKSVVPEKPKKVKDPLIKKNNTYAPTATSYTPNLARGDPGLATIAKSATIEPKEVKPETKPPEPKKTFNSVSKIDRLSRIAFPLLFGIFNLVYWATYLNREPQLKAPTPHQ
# T2 sequence (P18507 whole entry): T1 sequence (P18507 whole entry)
# T2 sequence (P28472 whole entry): T1 sequence (P28472 whole entry)
# [8] = Oral bioavailability in rat; assay type: ADME, organism-based; settings: in vivo
# [9] = biological target: T3, GABA-A receptor; alpha-3/beta-3/gamma-2 (Homo sapiens, UniProt P18507+P28472+P34903); test: Displacement of [3H]-Ro- 15-1788 from human gamma-aminobutyric-acid GABA-A receptor alpha-3-beta-3-gamma-2 expressed in L(tk-) cells; assay type: cell-based
# T3 sequence (P18507 whole entry): T1 sequence (P18507 whole entry)
# T3 sequence (P28472 whole entry): T1 sequence (P28472 whole entry)
# T3 sequence (P34903 whole entry): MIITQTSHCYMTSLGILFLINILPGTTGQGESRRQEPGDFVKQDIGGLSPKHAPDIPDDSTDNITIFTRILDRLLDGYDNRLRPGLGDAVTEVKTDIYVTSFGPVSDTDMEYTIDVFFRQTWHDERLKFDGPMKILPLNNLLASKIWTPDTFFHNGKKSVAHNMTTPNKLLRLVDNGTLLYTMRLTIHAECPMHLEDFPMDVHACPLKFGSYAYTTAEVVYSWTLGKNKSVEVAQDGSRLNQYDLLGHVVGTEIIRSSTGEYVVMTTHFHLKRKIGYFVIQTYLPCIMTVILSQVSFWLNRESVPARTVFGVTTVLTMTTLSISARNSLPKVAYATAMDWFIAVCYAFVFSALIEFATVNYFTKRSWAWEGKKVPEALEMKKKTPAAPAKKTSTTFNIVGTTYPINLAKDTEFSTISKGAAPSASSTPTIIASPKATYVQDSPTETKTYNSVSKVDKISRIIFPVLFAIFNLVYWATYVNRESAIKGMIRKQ
# [10] = biological target: GABA-A receptor; alpha-6/beta-3/gamma-2 (Homo sapiens, UniProt P18507+P28472+Q16445); test: Binding affinity towards gamma-aminobutyric-acid GABA-A receptor alpha-6-beta-3-gamma-2; assay type: protein-complex assay
# [11] = biological target: GABA-A receptor; anion channel (Rattus norvegicus) (UniProt O09028+P15431+P18506+P18508+P19969+P20236+P23574+P23576+P28471+P28473+P30191+P62813+P63079+P63138+Q91ZM7+Q9ES14); test: Concentration required to occupy 50% of gamma-aminobutyric-acid GABA-A receptor alpha subtype at 0.75 hr after dose; assay type: protein-complex assay
# Procedure, shortened: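 Rats dosed orally in 0.5% Methocel vehicle; occupancy of the benzodiazepine binding site measured 0.75 h postdose by in vivo [3H]Ro 15-1788 binding. Dose giving 50% occupancy read from the dose–occupancy relationship.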
# [12] = Oral bioavailability in dog; assay type: ADME, organism-based, Canis lupus familiaris; settings: in vivo
# [13] = biological target: T4, GABA-A receptor; alpha-2/beta-3/gamma-2 (Homo sapiens, UniProt P18507+P28472+P47869); test: Displacement of [3H]-Ro- 15-1788 from human gamma-aminobutyric-acid GABA-A receptor alpha-2-beta-3-gamma-2 expressed in L(tk-) cells; assay type: cell-based
# T4 sequence (P18507 whole entry): T1 sequence (P18507 whole entry)
# T4 sequence (P28472 whole entry): T1 sequence (P28472 whole entry)
# T4 sequence (P47869 whole entry): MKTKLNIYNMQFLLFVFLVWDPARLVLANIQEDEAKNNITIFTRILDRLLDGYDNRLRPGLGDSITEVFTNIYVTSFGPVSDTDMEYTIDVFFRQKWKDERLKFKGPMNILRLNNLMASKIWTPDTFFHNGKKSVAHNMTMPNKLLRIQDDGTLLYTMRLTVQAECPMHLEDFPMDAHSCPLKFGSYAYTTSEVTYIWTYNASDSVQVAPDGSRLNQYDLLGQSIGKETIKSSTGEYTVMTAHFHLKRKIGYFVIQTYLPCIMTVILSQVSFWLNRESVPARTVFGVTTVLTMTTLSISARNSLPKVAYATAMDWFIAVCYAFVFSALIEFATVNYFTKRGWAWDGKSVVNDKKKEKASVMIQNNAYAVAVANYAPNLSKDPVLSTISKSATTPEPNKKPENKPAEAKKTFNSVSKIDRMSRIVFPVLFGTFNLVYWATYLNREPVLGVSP
# GABA-A receptor; alpha-6/beta-3/gamma-2, sequence (Q16445 whole entry, one chain of several): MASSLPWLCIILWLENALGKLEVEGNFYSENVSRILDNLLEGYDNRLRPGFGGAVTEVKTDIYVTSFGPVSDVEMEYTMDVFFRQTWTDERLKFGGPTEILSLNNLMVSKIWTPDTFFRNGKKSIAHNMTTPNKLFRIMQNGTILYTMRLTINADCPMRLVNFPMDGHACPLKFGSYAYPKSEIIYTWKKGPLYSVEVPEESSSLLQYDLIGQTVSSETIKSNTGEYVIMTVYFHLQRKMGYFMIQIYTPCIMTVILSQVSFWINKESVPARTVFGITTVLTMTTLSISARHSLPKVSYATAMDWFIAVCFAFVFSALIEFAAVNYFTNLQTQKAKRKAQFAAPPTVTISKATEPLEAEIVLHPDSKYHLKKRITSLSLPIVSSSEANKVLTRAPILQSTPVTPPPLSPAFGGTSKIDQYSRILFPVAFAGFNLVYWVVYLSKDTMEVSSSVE
# GABA A receptor alpha-4/beta-3/gamma-2, sequence (P48169 whole entry, one chain of several): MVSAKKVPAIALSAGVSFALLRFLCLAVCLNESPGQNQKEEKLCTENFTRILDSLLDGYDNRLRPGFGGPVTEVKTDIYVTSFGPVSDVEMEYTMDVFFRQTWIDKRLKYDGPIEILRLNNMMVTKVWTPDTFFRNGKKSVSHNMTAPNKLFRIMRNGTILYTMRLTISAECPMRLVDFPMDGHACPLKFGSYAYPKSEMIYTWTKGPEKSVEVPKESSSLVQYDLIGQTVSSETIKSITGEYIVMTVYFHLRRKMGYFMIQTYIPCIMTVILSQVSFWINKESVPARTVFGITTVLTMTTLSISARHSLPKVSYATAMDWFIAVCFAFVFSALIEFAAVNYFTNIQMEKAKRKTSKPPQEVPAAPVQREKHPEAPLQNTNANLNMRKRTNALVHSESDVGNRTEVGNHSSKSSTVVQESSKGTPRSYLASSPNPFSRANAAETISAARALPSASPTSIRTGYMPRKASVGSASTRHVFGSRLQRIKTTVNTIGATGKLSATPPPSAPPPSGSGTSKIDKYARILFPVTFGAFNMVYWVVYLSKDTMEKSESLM
SMILES,Efficacy [1] [%],Efficacy [2] [%],Efficacy [3] [%],Efficacy [4] [%],Ki [5] [nM],Ki [6] [nM],Ki [7] [nM],bioavailability [8] [%],Ki [9] [nM],Ki [10] [µM],Occupancy [11] [mg/kg],bioavailability [12] [%],Ki [13] [nM]
Cc1cc(-c2nnc3c4ccccc4c(OCc4cn(C)nn4)nn23)no1,-7,-15,16,-40,–,–,–,–,–,–,–,–,–
Cc1cc(-c2nncc3c(C(C)(C)C)c(OCc4ncnn4C)nn23)no1,-9,-16,6,-55,1.4,395,0.83,52,0.77,> 4,0.35,8,0.85
CNC1=Nc2ccc(Cl)cc2C(c2ccccc2)=[N+]([O-])C1,113,100,111,–,–,–,–,–,–,–,–,–,–
CCc1c(C(=O)OC)ncc2[nH]c3cc(OC)c(OC)cc3c12,-62,-71,-53,-57,–,–,–,–,–,–,–,–,–
